Assay results from ChEMBL document CHEMBL1130284, “Analogues of N alpha-(4-amino-4-deoxypteroyl)-N delta-hemiphthaloyl-L-ornithine (PT523) modified in the side chain: synthesis and biological evaluation” (J Med Chem, 1997).

Key:
SF-539 = test: The IC50 value was measured on SF-539 cell line in CNS tumor type.; assay type: functional, cell-based; settings: Homo sapiens
Procedure, shortened: (§1)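 Standard NCI cell-line panel protocol. Cells plated in 96-well format and treated continuously with drug for 48 h. Total protein stained with Sulforhodamine B and IC50 derived.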

Mus musculus [1] = test: Tumor size of subcutaneously implanted SCC-VII squamous cell carcinoma in mice on day 7; settings: route subcutaneous
SCC-25 = test: In vitro antitumor activity against SCC25 human head and neck squamous carcinoma cells containing 10% fetal bovine serum; assay type: functional, cell-based
Procedure, shortened: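 Clonogenic assay. Cells kept in Dulbecco's MEM with 10% FBS and hydrocortisone (400 µg/L). Exponential-phase cells preincubated without drug for 48 h, exposed to 0.01-5000 nM for 72 h, then replated in fresh medium. After 14 days, colonies of ≥5 cells stained with crystal violet and counted. Survival taken as % of untreated controls and IC50 estimated from a log-log plot. Replicate plates, at least three separate days.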

NCI-H23 = test: The IC50 value was measured on NCl-H23 cell line in NSCL tumor type.; assay type: functional, cell-based; settings: Homo sapiens; procedure, shortened: as §1
HT-29 = test: The IC50 value was measured on HT-29 cell line in colon tumor type.; assay type: functional, cell-based; settings: Homo sapiens; procedure, shortened: as §1
EKVX = test: The IC50 value was measured on EKVX cell line in NSCL tumor type.; assay type: functional, cell-based; settings: Homo sapiens; procedure, shortened: as §1
UO-31 = test: The IC50 value was measured on UO-31 cell line in renal tumor type.; assay type: functional, cell-based; settings: Homo sapiens; procedure, shortened: as §1
SK-MEL-5 = test: The IC50 value was measured on SK-MEL-5 cell line in melanoma tumor type.; assay type: functional, cell-based; settings: Homo sapiens; procedure, shortened: as §1
ACHN = test: The IC50 value was measured on ACHN cell line in renal tumor type.; assay type: functional, cell-based; settings: Homo sapiens; procedure, shortened: as §1
DU-145 = test: The IC50 value was measured on DU-145 cell line in prostate tumor type.; assay type: functional, cell-based; settings: Homo sapiens; procedure, shortened: as §1
NCI/ADR-RES = test: The IC50 value was measured on MCF7-ADR cell line in breast tumor type.; assay type: functional, cell-based; settings: Homo sapiens; procedure, shortened: as §1
SNB-75 = test: The IC50 value was measured on SNB-75 cell line in CNS tumor type.; assay type: functional, cell-based; settings: Homo sapiens; procedure, shortened: as §1
NCI-H522 = test: The IC50 value was measured on NCl-H522 cell line in NSCL tumor type.; assay type: functional, cell-based; settings: Homo sapiens; procedure, shortened: as §1
OVCAR-5 = test: The IC50 value was measured on OVCAR-5 cell line in ovarian tumor type.; assay type: functional, cell-based; settings: Homo sapiens; procedure, shortened: as §1
LOX IMVI [2] = test: The IC50 value was measured on LOX IMVI cell line in melanoma tumor ty; assay type: functional, cell-based; settings: Homo sapiens; procedure, shortened: as §1
SK-MEL-28 = test: The IC50 value was measured on SKMEL-28 cell line in melanoma tumor type.; assay type: functional, cell-based; settings: Homo sapiens; procedure, shortened: as §1
SW-620 = test: The IC50 value was measured on SW-620 cell line in colon tumor type.; assay type: functional, cell-based; settings: Homo sapiens; procedure, shortened: as §1
OVCAR-8 = test: The IC50 value was measured on OVCAR-8 cell line in ovarian tumor type.; assay type: functional, cell-based; settings: Homo sapiens; procedure, shortened: as §1
MCF7 = test: The IC50 value was measured on MCF-7 cell line in breast tumor type; assay type: functional, cell-based; settings: Homo sapiens; procedure, shortened: as §1
SF-268 = test: The IC50 value was measured on SF-268 cell line in CNS tumor type.; assay type: functional, cell-based; settings: Homo sapiens; procedure, shortened: as §1
786-0 [3] = test: cells; settings: Homo sapiens
OVCAR-3 [4] = test: The IC50 value was measured on OVCAR-3 cell line in ovarian tumor t; assay type: functional, cell-based; settings: Homo sapiens; procedure, shortened: as §1
Mus musculus [5] = test: Tumor size of subcutaneously implanted SCC-VII squamous cell carcinoma in mice on day 0; settings: route subcutaneous
PC-3 = test: The IC50 value was measured on PC-3 cell line in prostate tumor type.; assay type: functional, cell-based; settings: Homo sapiens; procedure, shortened: as §1
Malme-3M = test: The IC50 value was measured on MALME-3M cell line in melanoma tumor type; assay type: functional, cell-based; settings: Homo sapiens; procedure, shortened: as §1
A549 = test: In vitro antitumor activity against A549 human non-small lung carcinoma cells containing 10% fetal bovine serum; assay type: functional, cell-based
Procedure, shortened: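 Cells plated at 2000-3000/well in RPMI with 10% fetal bovine serum and left to adhere for 24 h at 37 °C in humidified 5% CO2. Drug (0.1-1000 nM) then added for a further 72 h of continuous exposure. Sulforhodamine B staining read-out. Growth taken as % of untreated controls and plotted against log drug concentration to give IC50.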

HCT-15 = test: The IC50 value was measured on HCT-15 cell line in colon tumor type.; assay type: functional, cell-based; settings: Homo sapiens; procedure, shortened: as §1
NCI-H460 = test: The IC50 value was measured on NCl-H460 cell line in NSCL tumor type; assay type: functional, cell-based; settings: Homo sapiens; procedure, shortened: as §1
UACC-62 = test: The IC50 value was measured on UACC-62 cell line in melanoma tumor type.; assay type: functional, cell-based; settings: Homo sapiens; procedure, shortened: as §1
Mus musculus [6] = test: Tumor growth delay of subcutaneously implanted SCC-VII squamous cell carcinoma in mice; settings: route subcutaneous
KM12 = test: The IC50 value was measured on KM-12 cell line in colon tumor type.; assay type: functional, cell-based; settings: Homo sapiens; procedure, shortened: as §1
Mus musculus [7] = test: Time to reach 10 mm Tumor size of subcutaneously implanted SCC-VII squamous cell carcinoma in mice; settings: route subcutaneous
HCT-116 = test: The IC50 value was measured on HCT116 cell line in colon tumor type.; assay type: functional, cell-based; settings: Homo sapiens; procedure, shortened: as §1
[8] = target: T1, Dihydrofolate reductase (Homo sapiens) (UniProt P00374)
T1 sequence (whole entry): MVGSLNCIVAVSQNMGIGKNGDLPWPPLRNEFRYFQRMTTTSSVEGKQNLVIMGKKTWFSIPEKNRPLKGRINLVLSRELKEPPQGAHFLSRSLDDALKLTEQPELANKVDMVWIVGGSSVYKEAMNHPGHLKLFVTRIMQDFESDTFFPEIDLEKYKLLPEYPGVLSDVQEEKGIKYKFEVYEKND

786-0 [9] = test: The IC50 value was measured on 786-0 cell line in ovarian tumor t; assay type: functional, cell-based; settings: Homo sapiens, in the assay text read “renal” for “ovarian”; procedure, shortened: as §1
LOX IMVI [10] = test: The IC50 value was measured on LOX […] cell line in melanoma tumor ty; assay type: functional, cell-based; settings: Homo sapiens; procedure, shortened: as §1
OVCAR-3 [11] = test: The IC50 value was measured on OVCAR-3 cell line in ovarian tumor; assay type: functional, cell-based; settings: Homo sapiens; procedure, shortened: as §1
786-0 [12] = test: The IC50 value was measured on 786-0 cell line in ovarian tumor; assay type: functional, cell-based; settings: Homo sapiens, in the assay text read “renal” for “ovarian”; procedure, shortened: as §1

Row | Compound | IC50 (SF-539) [µM] | IC50 (SCC-25) [µM] | IC50 (NCI-H23) [µM] | IC50 (HT-29) [µM] | IC50 (EKVX) [µM] | IC50 (UO-31) [µM] | IC50 (SK-MEL-5) [µM] | IC50 (ACHN) [µM] | IC50 (DU-145) [µM] | IC50 (NCI/ADR-RES) [µM] | IC50 (NCI-H522) [µM] | IC50 (OVCAR-5) [µM] | IC50 (SK-MEL-28) [µM] | IC50 (SW-620) [µM] | IC50 (OVCAR-8) [µM] | IC50 (MCF7) [µM] | IC50 (SF-268) [µM] | IC50 (PC-3) [µM] | IC50 (A549) [µM] | IC50/[E] (nM milliunit-1) [8] | further results
1 | CN(Cc1cnc2nc(N)nc(N)c2n1)c1ccc(C(=O)N[C@@H](CCC(=O)O)C(=O)O)cc1 [METHOTREXATE] | 0.035 | 0.027 | 0.043 | 0.032 | > 1 | 0.191 | 0.087 | 0.04 | 0.023 | 0.078 | 0.229 | > 1 | > 1 | 0.033 | 0.031 | 0.036 | 0.052 | 0.002 | 0.023 | – | Tumor size (Mus musculus [1]): 7.3 mm; IC50 (SNB-75): > 10 µM; IC50 (LOX IMVI [2]): 0.026 µM; IC50 (786-0 [3]): 0.033 µM; IC50 (OVCAR-3 [4]): 0.398 µM; Tumor size (Mus musculus [5]): 1.6 mm; IC50 (Malme-3M): > 1 µM; IC50 (HCT-15): 0.03 µM; IC50 (NCI-H460): 0.028 µM; IC50 (UACC-62): 0.028 µM; TGD (Mus musculus [6]): 5 days; IC50 (KM12): 0.042 µM; Time (Mus musculus [7]): 12 days; IC50 (HCT-116): 0.03 µM
2 | Nc1nc(N)c2nc(CNc3ccc(C(=O)NC(CCNC(=O)c4ccccc4C(=O)O)C(=O)O)cc3)cnc2n1 (stereo unspecified) | 0.057 | – | 0.032 | 0.0098 | 0.021 | 0.008 | 0.085 | 0.045 | 0.034 | > 1 | > 1 | 0.086 | > 1 | 0.0063 | 0.0081 | > 1 | > 0.1 | 0.0067 | 0.022 | 2.5 | Tumor size (Mus musculus [1]): 5.1 mm; IC50 (786-0 [9]): 0.0092 µM; IC50 (SNB-75): > 1 µM; IC50 (LOX IMVI [2]): 0.0044 µM; IC50 (OVCAR-3 [4]): > 1 µM; Tumor size (Mus musculus [5]): 1.1 mm; IC50 (Malme-3M): > 1 µM; IC50 (HCT-15): 0.0072 µM; IC50 (NCI-H460): 0.014 µM; IC50 (UACC-62): 0.012 µM; TGD (Mus musculus [6]): 2.6 days; IC50 (KM12): > 1 µM; Time (Mus musculus [7]): 9.8 days; IC50 (HCT-116): 0.005 µM
3 | Nc1nc(N)c2nc(CNc3ccc(C(=O)NC(CCCCNC(=O)c4ccccc4C(=O)O)C(=O)O)cc3)cnc2n1 (stereo unspecified) | 0.026 | – | 0.0092 | 0.0057 | 0.036 | 0.0078 | 0.091 | 0.0052 | 0.0091 | 0.0091 | > 1 | > 1 | > 1 | 0.0034 | 0.0059 | 0.005 | 0.0084 | 0.005 | 0.0052 | – | IC50 (OVCAR-3 [4]): > 1 µM; IC50 (LOX IMVI [10]): 0.0009 µM; IC50 (Malme-3M): > 1 µM; IC50 (HCT-15): 0.0052 µM; IC50 (NCI-H460): 0.0042 µM; IC50 (UACC-62): > 1 µM; IC50 (KM12): 0.0049 µM; IC50 (HCT-116): 0.0006 µM
4 | Nc1nc(N)c2nc(CNc3ccc(C(=O)NC(CNC(=O)c4ccccc4C(=O)O)C(=O)O)cc3)cnc2n1 (stereo unspecified) | – | – | – | – | – | – | – | – | – | – | – | – | – | – | – | – | – | – | 0.023 | 3.5 | –
5 | Nc1nc(N)c2nc(CNc3ccc(C(=O)NC(CCCNC(=O)c4ccccc4C(=O)O)C(=O)O)cc3)cnc2n1 (stereo unspecified) | 0.0037 | 0.0003 | 0.0044 | 0.0012 | 0.023 | 0.0055 | 0.006 | 0.0024 | 0.0095 | 0.0027 | 0.023 | 0.0025 | 0.0046 | 0.0019 | 0.0024 | 0.0036 | 0.0025 | > 0.1 | 0.0013 | 2 | Tumor size (Mus musculus [1]): 6.8 mm; IC50 (SNB-75): > 10 µM; IC50 (LOX IMVI [2]): 0.0004 µM; IC50 (OVCAR-3 [11]): > 0.1 µM; IC50 (786-0 [12]): 0.0006 µM; Tumor size (Mus musculus [5]): 2.1 mm; IC50 (Malme-3M): 0.002 µM; IC50 (HCT-15): 0.0012 µM; IC50 (NCI-H460): 0.0005 µM; IC50 (UACC-62): 0.0018 µM; TGD (Mus musculus [6]): 5 days; IC50 (KM12): 0.0032 µM; Time (Mus musculus [7]): 12 days; IC50 (HCT-116): 0.0003 µM
6 | Nc1nc(N)c2nc(CNc3ccc(C(=O)NC(CCCNC(=O)c4ccc(C(=O)O)cc4)C(=O)O)cc3)cnc2n1 (stereo unspecified) | – | 0.072 | – | – | – | – | – | – | – | – | – | – | – | – | – | – | – | – | 3.3 | 2.8 | –
7 | Nc1nc(N)c2nc(CNc3ccc(C(=O)NC(CCCNC(=O)c4cccc(C(=O)O)c4)C(=O)O)cc3)cnc2n1 (stereo unspecified) | – | 0.0029 | – | – | – | – | – | – | – | – | – | – | – | – | – | – | – | – | 0.045 | 2.2 | –
8 | Nc1nc(N)c2nc(CNc3ccc(C(=O)NC(CCCNC(=O)c4cc(Cl)c(Cl)cc4C(=O)O)C(=O)O)cc3)cnc2n1 (stereo unspecified) | – | 0.018 | – | – | – | – | – | – | – | – | – | – | – | – | – | – | – | – | – | 2.4 | –
